MrgX1 ag – human MrgX1 receptor agonism, primary screen; hit rate 0.44% among 310,000; MrgX1-HEK293 cells, Fluo-4 calcium fluorescence, agonist mode; hits give high values; B-score at 10 µM;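 active means calcium response B-score plate-corrected fluorescence ratio at least 3 library SD, with starting fluorescence B-score inside 5 SD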
Target sequence (Q96LB2 whole entry, looked up): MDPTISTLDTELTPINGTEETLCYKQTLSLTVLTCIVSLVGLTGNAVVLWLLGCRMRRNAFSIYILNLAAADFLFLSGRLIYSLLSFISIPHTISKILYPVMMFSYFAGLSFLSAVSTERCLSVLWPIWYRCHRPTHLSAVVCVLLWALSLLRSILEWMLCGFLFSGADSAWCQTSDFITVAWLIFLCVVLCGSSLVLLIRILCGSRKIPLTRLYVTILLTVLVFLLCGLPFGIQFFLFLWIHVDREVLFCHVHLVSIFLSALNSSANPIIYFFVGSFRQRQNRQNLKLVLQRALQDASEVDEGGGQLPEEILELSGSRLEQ
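Test system: Stable human MrgX1 HEK293 cell line | Schedule: Overnight plating before 1 h dye loading | Read-out basis: Baseline-normalised fluorescence change ratio, B-scored | Detection: Kinetic calcium dye fluorescence, Fluo-4 NW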
RGS4 pot – potentiators or activators of RGS4 | B-score at 10 µM | HEK293 M3R/inducible RGS4, carbachol calcium flux Fluo4; hits give low values | hit rate 0.92% among 310,000 | AID 463111;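 active means B-score of the integrated calcium signal more than 4 SD below the library mean, with starting fluorescence not abnormally high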;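 further: negative B-score means reduced calcium response which marks RGS4 activation or potentiation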
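test system = M3R-expressing HEK293 line, RGS4 induced by doxycycline | probe or stimulus = carbachol at ECmax as muscarinic agonist stimulus | timing = dye loading 30 min 37 °C, buffer rest 30 min RT | signal = calcium dye Fluo4 fluorescence | evaluation = B score from integrated fluorescence ratio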
MrgX1 PAM – human MrgX1 positive allosteric modulation, primary screen. Q96LB2. MrgX1-HEK293, Fluo-4 calcium flux, FDSS; hits give high values. B-score at 10 µM. hit rate 0.63% among 310,000. AID 588675;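 active means plate-corrected calcium response at least 3 library SD above typical, normal starting fluorescence, not activating the receptor alone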;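 further: compound read alongside a low EC10 to EC30 dose of BAM8-22 agonist; peak minus trough fluorescence over baseline measured at the second addition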
MrgX1 antagonist – human MrgX1 receptor antagonism, primary screen; Q96LB2; MRGX1-HEK293 calcium flux, Fluo-4, BAM8-22 antagonism; hits give low values; B-score at 10 µM; hit rate 1.3% among 310,000;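 active means calcium-response B-score plate-corrected more than 3 library SD below zero, starting fluorescence within 5 deviations, no agonist response on first addition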;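 further: peak minus trough fluorescence over baseline after final BAM8-22 challenge near maximal dose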
RGS4 inh – inhibitors of human RGS4; P49798; HEK293 M3R/RGS4 inducible, Fluo-4 calcium flux; hits give high values; triggered by carbachol at its EC20; B-score at 10 µM; hit rate 0.45% among 310,000; AID 463165;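 active means B-score, a plate-corrected calcium signal, over three deviations above library mean, with baseline fluorescence within five deviations of library mean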;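 further: RGS4 expression induced by doxycycline in cells with stable M3 receptor; B-score is computed from the integrated fluorescence ratio over baseline after carbachol; higher B-score means a larger calcium signal and so more RGS4 inhibition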
Target sequence (P49798 whole entry, looked up): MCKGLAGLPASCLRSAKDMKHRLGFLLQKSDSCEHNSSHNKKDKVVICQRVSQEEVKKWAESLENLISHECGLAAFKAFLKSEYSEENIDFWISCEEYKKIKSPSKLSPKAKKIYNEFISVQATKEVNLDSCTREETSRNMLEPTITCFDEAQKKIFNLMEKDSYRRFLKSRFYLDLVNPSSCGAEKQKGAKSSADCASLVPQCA
A number is an active result; – = inactive. In the library only some 3.5% were active in any assay of this set; here they are far more common.

SMILES	MrgX1 ag	RGS4 pot	MrgX1 PAM	MrgX1 antagonist	RGS4 inh
Cc1ccc(O)c(C(=O)c2cc(C#N)c(=O)n(-c3nccs3)c2)c1	53	–	–	–	–
CCSC1=C(C#N)C(c2ccc(C)o2)CC(=O)N1 (stereo not given)	–	–	–	–	–
Cc1cccn2c(=O)c(/C=C(\C#N)C(N)=O)c(N3CCN(Cc4ccc5c(c4)OCO5)CC3)nc12	–	-8.46	–	–	–
CCNC(=S)NNC(=O)C(c1ccccc1)c1ccccc1	–	–	–	–	–
Cc1ccc(S(=O)(=O)c2cc3c(=O)n4ccccc4nc3n(CCc3ccccc3)c2=N)cc1	–	-7.2	–	–	–
CCOC(=O)C(C(=O)OCC)C(C(=O)OCC)N1CCOCC1 (stereo not given)	31.3	–	–	–	–
CCOC(=O)c1[nH]c2ccc(Br)cc2c1NC(=O)CCN1CCCC(C)C1 (stereo not given)	–	-8.6	–	–	–
CCCCn1c2ccc(C)cc2c2nnc(SCCN3CCCCC3)nc21	–	-12	–	–	–
O=C(O)Cc1cn(Cc2cccc(Cl)c2)c2ccccc12	–	–	–	–	–
O=S(=O)(/C(=C/c1ccc(C(F)(F)F)cc1)c1nc2ccccc2[nH]1)c1ccccc1	–	–	–	–	22
CCc1nnc(NS(=O)(=O)c2ccc(NC(=S)NC(=O)/C=C/c3ccc(C(C)C)cc3)cc2)s1	–	-9.67	–	–	–
O=C(c1cc(-c2ccc(Cl)cc2)n[nH]1)N1CCc2ccccc2C1	–	–	–	–	–
CCN(CC)CCCN1C=C2C(=O)C(C)(OC(=O)CCC(=O)OC)C(=O)C=C2C=C1C1CC1 (stereo not given)	–	–	–	-5.5	–
Cc1ccccc1NC(=O)c1ccccc1NC(=O)CCC(=O)O	–	–	–	–	–
Cc1cc(C)cc(OCC(=O)NNC(=S)NC(=O)C2CC2)c1	32.1	–	–	–	–
Cc1ccc(SCCNC(=O)c2ccc(C)c([N+](=O)[O-])c2)cc1	–	-7	–	–	–
O=C(/C=C/c1ccccc1)N1CCC(N2CCC(C(=O)N3CCOCC3)CC2)CC1	–	–	–	–	–
CCOc1ncccc1C(=O)Nc1cccc(C(=O)Nc2cccc(S(=O)(=O)CCO)c2)c1	–	–	–	-5.3	–
COc1cc(C(=O)OCC(=O)Nc2ccc(N3CCOCC3)cc2)ccc1OCC(C)C	–	–	–	–	–
Cc1cccc(-n2c(-c3csc(C(C)C)c3)n[nH]c2=S)c1	–	–	–	–	–
CC1=NNC(=O)/C1=C\c1cn(-c2ccccc2)nc1-c1cccs1	–	–	–	-6.5	–
CC(=O)Nc1ccc(NC(=O)CSc2nc(N)c(NC(=O)c3ccco3)c(=O)[nH]2)cc1	–	–	–	–	–
Cc1ccccc1-c1nc(CS(=O)CC(=O)NCc2ccccc2)c(C)o1 (stereo not given)	–	–	–	–	–
COC(=O)C/C(O)=C(/N=Nc1cccc(C(F)(F)F)c1)C(=O)OC	–	–	–	–	–
O=C(c1ccco1)N1CCN(Cc2cc(=O)c(OCc3ccccc3)co2)CC1	–	–	–	-5.3	–
SMILES	MrgX1 ag	RGS4 pot	MrgX1 PAM	MrgX1 antagonist	RGS4 inh
O=C(Cn1cc(C(F)(F)F)cc(Cl)c1=O)NCc1ccc(F)cc1	–	–	–	–	–
COCCNCCCCOc1ccccc1-c1ccccc1	–	–	–	-5.15	–
COc1ccc(C(CCN(Cc2ccc(OC)c(OC)c2)C(C)=O)c2ccccc2)cc1 (stereo not given)	–	–	–	–	–
Cc1nn2c(-c3cccc(NC(=O)CSc4nc5ccccc5o4)c3)nnc2c2ccccc12	–	-7.9	–	–	–
CCCCN1C2=C(C(=O)CC(C)(C)C2)C(c2ccccc2)C2=C1c1ccccc1C2=O (stereo not given)	–	–	–	–	–
Cc1c(CCOC(=O)c2ccccc2)sc[n+]1CC(=O)c1ccc(Br)cc1	–	-7.9	–	–	–
CC(OC(=O)C1CCC1)C(=O)Nc1cc(Cl)cc(Cl)c1 (stereo not given)	–	–	–	–	–
CC(/C=C1\SC(=Nc2cccnc2)NC1=O)=C\c1ccccc1	–	–	–	–	–
CC(OC(=O)c1cc(Br)ccc1O)C(=O)NC1(C#N)CCCCC1 (stereo not given)	–	–	–	–	–
Cc1ccc(S(=O)(=O)CC#CCOC(=O)c2ccc([N+](=O)[O-])cc2)cc1	43.3	–	–	–	–
O=C(CNC(=O)c1cn2ccccc2n1)Nc1ccc(F)c(F)c1	–	–	–	–	–
C=C(C)Cn1c(-c2cccc([N+](=O)[O-])c2)n[nH]c1=S	–	–	–	-4.8	–
COc1cc(/C=C2/SC(=S)N(C)C2=O)ccc1OC(=O)c1ccco1	–	–	–	-5	–
CCOc1cc(/C=C(/C#N)C(=O)Nc2ccc(O)cc2)cc(Br)c1O	62	–	–	–	–
O=C(O)CCCCCN1C(=O)/C(=C\c2cn(-c3ccccc3)nc2-c2cccs2)SC1=S	–	-7	–	–	–
COc1ccc(C2/C(=C(/O)c3ccc(F)cc3)C(=O)C(=O)N2CCCN2CCOCC2)cc1OC (stereo not given)	–	–	–	–	–
OCC1CCCN(c2nc(CN3CCCCC3)nc3scc(-c4ccccc4)c23)C1 (stereo not given)	–	–	–	–	–
COc1ccccc1NC(=O)c1ccc(NC(=O)Cc2n[nH]c(=O)c3ccccc23)cc1	–	–	–	–	–
CCOc1ccc(S(=O)(=O)N2CCN(C(=O)Cc3ccc(S(=O)(=O)N4CCOCC4)s3)CC2)cc1	–	-7.3	–	–	–
O=C(Nc1ccc(OCC(F)(F)C(F)F)c(C(F)(F)F)c1)c1ccc(Cl)cc1	–	-7.8	–	–	–
COCC1CCN(Cc2cn[nH]c2-c2ccc(OC)c(F)c2)C1 (stereo not given)	–	–	–	–	–
C=CCN=C1S/C(=C/c2cccc([N+](=O)[O-])c2)C(=O)N1CC=C	–	–	–	–	–
CCOC(=O)c1cc(-c2ccc(/C=C3/C(=O)N(c4ccc(C(=O)O)cc4)N=C3C)o2)ccc1Cl	–	-7.3	–	–	–
O=[N+]([O-])c1cncc([N+](=O)[O-])c1Nc1ccccc1Cl	–	–	–	–	–
O=C1CSC(c2ccc(F)c(F)c2)N1c1ccccc1F (stereo not given)	–	–	–	–	–
SMILES	MrgX1 ag	RGS4 pot	MrgX1 PAM	MrgX1 antagonist	RGS4 inh
O=C(CN1CCN(C(=O)c2ccco2)CC1)N1CCc2[nH]c3ccccc3c2C1	–	–	–	-5.94	–
Cc1ccc(S(=O)(=O)c2cc3c(=O)n4ccccc4nc3n(Cc3ccco3)c2=N)cc1C	31	–	–	–	–
CC1CC=C2C(C#N)=C(N)C(C#N)(C#N)C(c3cccs3)C2C1 (stereo not given)	–	–	–	-5.58	–
CCCCOc1ccc(N(CC(=O)NCCOC)C(=O)CCC(=O)Nc2ccccn2)cc1	–	–	–	–	–
CCCCOC(=O)c1ccc(NC(=O)Nc2ccc(OC)c(OC)c2)cc1	–	-6.98	–	–	–
CN(CCC(=O)Nc1ccc(Cl)cc1)Cc1ccccc1	–	–	–	–	–
